NadD block: blocks S. aureus nicotinate mononucleotide adenylyltransferase; purified NadD enzyme, colorimetric absorbance read-out; inhibition, % at 20 µM; 0.78% of 360,000 active; AID 602399; in the data active = inhibition above about 26%
ASAP1 GAP inh: ASAP1 ArfGAP inhibition. Q9ULH1. ASAP1-stimulated ARF1 GTP hydrolysis, GDP FP detection. inhibition, % at 16.5 µM. 0.19% of 360,000 active; in the data active = inhibition above about 25%;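 note: 0% = vehicle with enzyme and substrate and 100% = no enzyme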
Target sequence (Q9ULH1 325-724 limits assumed): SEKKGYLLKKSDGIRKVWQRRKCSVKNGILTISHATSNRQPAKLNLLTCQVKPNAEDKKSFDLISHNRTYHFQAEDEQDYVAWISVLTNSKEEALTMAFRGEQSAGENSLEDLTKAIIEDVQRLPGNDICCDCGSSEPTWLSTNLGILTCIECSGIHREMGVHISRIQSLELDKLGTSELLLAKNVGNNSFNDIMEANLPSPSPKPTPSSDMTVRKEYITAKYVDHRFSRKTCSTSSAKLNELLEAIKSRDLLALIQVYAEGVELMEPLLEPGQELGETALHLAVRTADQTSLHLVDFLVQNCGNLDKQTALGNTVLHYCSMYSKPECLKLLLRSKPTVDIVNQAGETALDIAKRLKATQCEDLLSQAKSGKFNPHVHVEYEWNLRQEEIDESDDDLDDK
rCAG RNA binder: binds r(CAG) RNA repeats | r(CAG) RNA repeat, TO-PRO-1 dye displacement fluorescence | inhibition, % at 3 µM | 1.3% of 370,000 active;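 active = inhibition above the plate cutoff, the mean of all test compounds on that plate plus 3 SD, cut at about 35% in these data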;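 note: 0% = DMSO alone and 100% = 100 µM mitoxantrone as full dye displacement; higher means more dye released from RNA so lower well fluorescence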
ARFGAP1 inh: inhibits rat ARF GTPase activating protein 1. Q62848. 0.26% of 360,000 active. Arfgap1-stimulated ARF1 GTP hydrolysis, GDP FP detection. AID 651572. inhibition, % at 16.5 µM;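 active = inhibition above a per-plate limit, mean inhibition of low control wells plus 3 SD, cut at about 25% in these data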;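 note: 0% = DMSO wells with enzyme and 100% = wells lacking Arfgap1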
Target sequence (Q62848 1-136 limits assumed): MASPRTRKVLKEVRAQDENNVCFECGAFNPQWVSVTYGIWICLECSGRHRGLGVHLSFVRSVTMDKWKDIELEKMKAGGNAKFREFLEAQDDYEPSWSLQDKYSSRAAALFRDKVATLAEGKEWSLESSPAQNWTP
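material = rat Arfgap1 catalytic domain, aa 1-136 | also added = human ARF1(Δ1-17)-GTP substrate | compound dosing = one concentration, 16.5 µM, DMSO 1.26% | times = GTP hydrolysis reaction 2 h at 25 °C | measured by = FP, GDP Alexa 633 tracer displaced from anti-GDP antibody, 620/688 nm | evaluation = percent inhibition of Arfgap1-stimulated GTP hydrolysis | replication = single well per compound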
NadD conf: confirmation of Staphylococcus aureus NadD inhibitors. shares compounds with NadD block. 13% of 2,000 active. purified S. aureus NadD, colorimetric enzyme assay. inhibition, % at 20 µM. AID 624309; in the data active = inhibition mostly above about 42%, no sharp cut-off; inactive = mostly below about 42%
* marks the source's active call; other numbers are inactive results; . = no result given; ! = not active in a repeat. An excerpt weighted towards active compounds, which were near 2.2% of everything screened.

SMILES | NadD block | ASAP1 GAP inh | rCAG RNA binder | ARFGAP1 inh | NadD conf
COc1ccccc1-c1cccc(-c2nc(C(=O)N3CCCCC3)cc3c2[C@@H](CCO)N(S(=O)C(C)(C)C)C3)c1 (some centres undefined) | -3.6 | -4.8 | 1.4 | 21.0 | .
Cc1cc(F)ccc1S(=O)(=O)Nc1ccccc1C(=O)Nc1ccccc1-c1nc2ccccc2[nH]1 | 33.3* | . | . | . | -0.3
COc1ccc(N(CC(=O)Nc2cc(C)ccc2C)S(=O)(=O)c2c(C)[nH]c(=O)[nH]c2=O)cc1 | -2.9 | 2.4 | 14.2 | 2.5 | .
CCn1nc(NC(=O)C(C)(C)C)c2cc3cccc(C)c3nc21 | -7.7 | -3.8 | -4.9 | 6.1 | .
CCCCC(CC)C(=O)Nc1cc(C(=O)NCc2ccc(C)cc2)ccc1N1CCC2(CC1)CC(c1ccccc1)=NO2 (centres undefined) | 32.8* | -13.1 | 9.6 | 10.7 | 2.1
CCCc1c(C(=O)N/N=C/c2ccc(OCc3ccccc3)c(OC)c2)nnn1-c1nonc1N | 34.7* | -8.0 | 0.2 | -3.6 | 16.6
CC(C)(C)c1ccc(C2CC2C(=O)N/N=C\c2cc3ccccc3nc2Cl)cc1 (centres undefined) | 35.6* | -8.8 | 5.4 | 3.5 | -0.8
Cc1ccc(S(=O)(=O)N2CCN(C(=O)/C=C/c3ccco3)CC2)cc1 | -4.2 | -6.5 | 2.0 | 5.7 | .
Nc1ccccc1C(=O)NNC(=O)C(=O)/C=C(\O)c1ccccc1 | 71.5* | 7.0 | 24.5 | -3.1 | 73.5*
COc1ccc2oc(C(=O)Nc3nc(-c4ccccn4)cs3)c(C)c2c1 | 33.9* | -9.2 | 11.5 | 23.4 | 2.1
O=C(CSc1nnc(Cc2csc(Nc3cccc(Cl)c3)n2)o1)N1CCc2ccccc21 | 56.8* | -3.5 | 19.3 | -2.6 | 18.6
NNC(=O)c1oc2nc(-c3ccccc3)cc(-c3ccccc3)c2c1N | 31.2* | -1.8 | 11.9 | 1.0 | 12.5
C[C@@H]1CN([C@H](C)CO)C(=O)c2cc(Br)cnc2O[C@H]1CN(C)Cc1ccccc1F | . | 4.8 | -1.6 | 3.2 | .
Cc1ccc(C)c(N2CCN(C(=O)c3ccc4nc(-c5ccco5)c(-c5ccco5)nc4c3)CC2)c1 | 63.7* | -10.5 | 29.4 | -12.8 | 12.1
O=C(CNc1ccc2ccccc2c1)N/N=C/c1cc2ccccc2nc1Cl | 40.1* | 11.2 | 23.6 | 6.5 | 21.0
COc1cccc(C2C3=C(N=c4s/c(=C\c5cccc(O)c5)c(=O)n42)c2ccccc2CC3)c1OC (centres undefined) | 40.0* | 5.6 | 11.4 | 11.0 | 11.1
CCCC(=O)N1CCC1(C)C(=O)Nc1ccc(-n2cccc2)cc1 (centres undefined) | -6.0 | . | . | . | .
Cc1cc(-c2cc(N)n(-c3ccccc3)n2)c(C)n1C1CCCC1 | 32.4* | 1.3 | 11.4 | 5.9 | 12.5
O=c1c2ccccc2sn1-c1ccc(S(=O)(=O)N2CCCC2)cc1 | 21.9 | 0.0 | 8.8 | -11.5 | .
O=C(NCc1ccc(F)cc1)c1cc(C2CCCCN2C(=O)OCCF)on1 (centres undefined) | -1.7 | -15.9 | 1.3 | -9.3 | .
O=c1/c(=C\c2cccc(O)c2)sc2nc(-c3ccccc3)c(-c3ccccc3)n12 | 34.7* | 9.3 | 13.7 | 3.7 | -0.7
C[C@H](c1ccccc1)N1C[C@@H](COCc2ccccc2)Oc2cc(N3CCC[C@H]3CO)ccc2S1(=O)=O | 4.7 | 2.6 | 10.3 | 11.1 | .
O=C(COC(=O)c1ccc(NS(=O)(=O)c2cccs2)cc1)NCc1ccco1 | 30.2* | . | . | . | 31.7
CCCCNC(=S)N/N=C/c1cccc(OCC)c1O | 4.1 | 1.6 | -4.1 | -5.5 | .
CCOc1ccc(NC(=O)c2ccc(NC(=O)CSc3nc4ccccc4c(=O)[nH]3)cc2)cc1 | 43.0* | -5.7 | 0.6 | 2.4 | 7.2
SMILES | NadD block | ASAP1 GAP inh | rCAG RNA binder | ARFGAP1 inh | NadD conf
CCOc1ccc(S(=O)(=O)Nc2ccc(O)c(Sc3ncn[nH]3)c2)cc1 | 6.0 | -1.5 | 8.9 | -6.3 | .
CC(=O)Nc1cccc(-c2ccnc3c2CC(C)(C(=O)Nc2cccc(C(F)(F)F)c2)O3)c1 (centres undefined) | -0.8 | 5.8 | -0.6 | -0.4 | .
COc1cccc(N2CC(C(=O)Nc3nnc(SCCN4CCOCC4)s3)CC2=O)c1 (centres undefined) | 3.8 | 8.7 | 1.6 | -9.1 | .
COc1cc(OC)c2c(-c3ccccc3)cc(=O)oc2c1C(CC(=O)N1CCN(c2ccccc2)CC1)c1ccc(N(C)C)cc1 (centres undefined) | 30.5* | -5.8 | 14.7 | 8.7 | 1.3
CCCCCn1cc(CCC(=O)Nc2ccc(Oc3cccnc3)cc2)c2ccccc21 | . | -0.4 | 10.2 | 8.9 | .
COc1cc(NC(=O)CN(c2cc(C)cc(C)c2)S(=O)(=O)c2c(C)[nH]c(=O)[nH]c2=O)cc(OC)c1 | 5.3 | -9.8 | 28.9 | -4.2 | .
Cc1ccc(Cn2c(-c3nonc3N)nc3ccccc32)cc1 | -2.9 | -3.2 | 1.6 | 5.9 | .
COc1ccc([N+](=O)[O-])cc1NC(=O)CC1SC(=Nc2cccc(C)c2C)N(/N=C/c2cccc(OC)c2OC)C1=O (centres undefined) | 35.1*! | 8.0 | 18.5 | 2.3 | 20.4
CSc1n[nH]c(-c2cccs2)n1 | . | -1.3 | 2.6 | 7.0 | .
O=C(COc1ccc(/C=N/NC(=O)c2ccc(O)cc2)cc1)Nc1cccc([N+](=O)[O-])c1 | 28.4* | 12.2 | 12.4 | 9.8 | 32.6
COc1ccc(CC(N)c2csc(NC(=O)c3cc(C(C)(C)C)oc3C)n2)cc1 (centres undefined) | 33.0* | -1.4 | 15.8 | 5.4 | -5.1
Cc1ccc(C)c(S(=O)(=O)N2CCN(C(=O)/C=C/c3ccco3)CC2)c1 | 34.9* | 1.3 | 15.1 | -9.4 | 23.7
NNC(=O)c1oc2nc(-c3cccs3)cc(-c3ccco3)c2c1N | 35.7* | 0.9 | 21.2 | 17.7 | 2.2
COc1cccc(N2CC(C(=O)Nc3nnc(SCC(=O)Nc4cc(C)on4)s3)CC2=O)c1 (centres undefined) | 40.9* | 2.9 | 10.7 | 5.6 | 2.7
CCOC(=O)c1cc(-c2ccccc2)sc1NC(=O)COC(=O)c1cccc(S(N)(=O)=O)c1 | 29.6 | 6.5 | 4.0 | 0.2 | .
Cc1ccc(/C=N/n2c(C)cc(C)c(C#N)c2=O)o1 | -0.8 | 4.0 | 0.1 | 4.0 | .
CCOC(=O)[C@]12CCCCC/C=C\1N(CCc1ccc(Cl)cc1)C(=O)[C@H]2CC(=O)N1CCCCC1 | . | . | 2.9 | . | .
Clc1ccc(C2=Nn3c(nnc3-c3cc(-c4ccccc4)n[nH]3)SC2)cc1 | 44.7* | 23.8 | 9.4 | 1.9 | 30.3
O=C1/C(=C\c2ccco2)SC(=S)N1Cc1ccccc1 | 5.7 | 7.4 | 26.1 | 5.9 | .
O=S(=O)(NCc1nnc2ccccn12)c1ccc(Cl)cc1 | 4.8 | 10.2 | 0.8 | -3.5 | .
CCCc1ccc(Oc2c(-c3ccc(O)c(C)c3O)n[nH]c2C)cc1 | -4.0 | -2.0 | 5.3 | 7.7 | .
COc1ccc(Cl)cc1C(=O)NNC(=S)NC(=O)c1cc(-c2ccc(Cl)cc2)nc2ccccc12 | 71.9* | 4.6 | 8.2 | 2.5 | 17.9
CN(C)/C=C1\C(=O)N(c2ccc(Cl)c(Cl)c2)CS1(=O)=O | 32.6* | 5.3 | 3.4 | 4.2 | -1.1
Cc1ccc(Cc2cnc(NC(=O)/C(C#N)=C/c3ccc(-c4ccccc4[N+](=O)[O-])o3)s2)cc1 | 29.1* | -3.0 | 6.6 | -4.1 | -1.0
CCCCC(CC)C(=O)Nc1cc(C(=O)NCCC)ccc1N1CCC2(CC1)CC(c1cccc(Br)c1)=NO2 (centres undefined) | 30.6* | 0.0 | 4.9 | -7.6 | 3.6

High-throughput results as filed in PubChem.
